Data from article PMC2233905 (The Journal of General Physiology, 2004).

How the values were obtained:
[1] = test system: K^+ current of rat sympathetic neurons; settings: cited from earlier work
hEag1 channels [2] = target: T1, hEag1 channels (Homo sapiens, UniProt O95259); test: Outside-out patch recordings of hEag1 currents; assay type: cell-based
T1 sequence (O95259 1-989): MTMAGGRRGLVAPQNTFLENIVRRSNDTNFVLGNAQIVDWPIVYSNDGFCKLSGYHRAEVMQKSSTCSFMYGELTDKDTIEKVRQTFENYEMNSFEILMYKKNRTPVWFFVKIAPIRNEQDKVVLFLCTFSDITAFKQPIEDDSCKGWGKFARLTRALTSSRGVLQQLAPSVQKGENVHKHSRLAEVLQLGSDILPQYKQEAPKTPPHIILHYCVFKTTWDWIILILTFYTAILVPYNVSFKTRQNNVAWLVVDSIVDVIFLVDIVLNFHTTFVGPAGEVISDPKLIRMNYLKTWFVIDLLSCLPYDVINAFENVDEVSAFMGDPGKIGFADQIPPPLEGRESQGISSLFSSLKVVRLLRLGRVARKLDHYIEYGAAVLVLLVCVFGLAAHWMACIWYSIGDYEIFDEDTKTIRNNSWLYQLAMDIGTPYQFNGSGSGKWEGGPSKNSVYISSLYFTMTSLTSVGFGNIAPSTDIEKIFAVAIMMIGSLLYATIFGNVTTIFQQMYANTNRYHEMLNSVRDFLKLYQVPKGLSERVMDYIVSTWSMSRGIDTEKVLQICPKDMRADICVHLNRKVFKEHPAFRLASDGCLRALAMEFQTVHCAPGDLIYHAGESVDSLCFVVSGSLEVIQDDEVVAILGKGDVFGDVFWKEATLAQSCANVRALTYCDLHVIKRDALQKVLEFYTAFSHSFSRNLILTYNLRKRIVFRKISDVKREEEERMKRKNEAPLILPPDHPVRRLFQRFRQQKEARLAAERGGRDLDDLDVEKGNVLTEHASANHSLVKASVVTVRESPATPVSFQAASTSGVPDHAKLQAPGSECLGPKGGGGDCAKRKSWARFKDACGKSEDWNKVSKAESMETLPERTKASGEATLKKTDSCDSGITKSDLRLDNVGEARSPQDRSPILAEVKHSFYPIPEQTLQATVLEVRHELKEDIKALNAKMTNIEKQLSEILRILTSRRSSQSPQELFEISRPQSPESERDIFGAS
In short: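 Outside-out patches from hEag1-expressing cells at room temperature. Successive 6-s recordings at 80 mV; drug applied to the extracellular face for 2.5 s, then removed. Currents were divided point-wise by control traces, and the time course was fitted with a single exponential to give the block or equilibration time constant and the steady-state fraction blocked.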

hEag1 channels [3] = target: T1, hEag1 channels; test: Whole-cell patch-clamp of hEag1 currents in stably transfected HEK-293 cells; assay type: cell-based
hEag1 channels [4] = target: T1, hEag1 channels; test: Inside-out patch recordings of hEag1 currents; assay type: cell-based
In short: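 Inside-out patches from hEag1-expressing cells at room temperature. Pipette: 145 NaCl, 5 KCl, 3 CaCl2, 1 MgCl2, 10 HEPES/NaOH pH 7.4. Successive 6-s pulses at 80 mV with drug applied for 2.5 s. Current ratios to preapplication traces were fitted with a single exponential to give the block time constant.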

hEag1 channels [5] = target: T1, hEag1 channels; test: Cell-attached patch recordings of hEag1 currents, drug in bath; assay type: cell-based; settings: 140 mM external K+, 60 mV
In short: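 hEag1-expressing cells grown 24–72 h on poly-L-lysine-coated coverslips; cell-attached patches at room temperature. Bath held 140 mM K+; pipette held control external solution (160 NaCl, 2.5 KCl, 2 CaCl2, 1 MgCl2, 10 HEPES, pH 7.4) without glucose. 1-s steps to 60 mV from −70 mV were recorded before, during and after washout of bath-applied drug.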

[6] = Ionization: pKa and calculated protonated fractions; assay type: physicochemical
In short: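 Fractions of unprotonated, monoprotonated and diprotonated test compound were calculated from its two pKa values at pH 6.4, 7.4 and 8.4. The diprotonated percentage was 100 × [H+]2 divided by the summed-species denominator. Protonated fractions in the pH 7.4 recording solution were predicted the same way.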

melanoma cells = settings: ref Gavrilova-Ruch et al., 2002; cited from earlier work
[7] = 10 μM imipramine or 1 μM astemizole
[8] = 200 μM internal TEA, 80 mV, 10 μM imipramine or 1 μM astemizole
[9] = control, 80 mV, 10 μM imipramine or 1 μM astemizole

Which “effect on whole-cell K+ current when included in the patch pipette” value ([1]; 50 μM in pipette, ref Wooltorton and Mathie (1995)) does the source give for C[N+](C)(C)CCC=C1c2ccccc2CCc2ccccc21 [N-methyl-amitriptyline] here?
The value was “does not inhibit”.

Which “effect on current, applied to the extracellular side in outside-out patches” value (hEag1 channels [2]; 5 μM, external and internal pH 7.4) does the source give for C[N+](C)(C)CCCN1c2ccccc2CCc2ccccc21.[I-] [N-methyl-imipramine, N-methyl-imipramine iodide] here?
The value was “virtually no effect”.

Which hEag1 current blocked (hEag1 channels [3]; 80 mV, 200 μM in the internal solution (unpublished data)) does the source give for CC[N+](CC)(CC)CC [TEA] here?
Its hEag1 current blocked is roughly 50%.

What about the hEag1 current blocked (hEag1 channels [3]; 80 mV, 7 mM in the external solution (unpublished data)) of the same compound?
Its hEag1 current blocked is roughly 50%.

With CN(C)CCC=C1c2ccccc2CCc2ccccc21 [amitriptyline] as the compound, how does the current blocked ([1]; 50 μM, ref Wooltorton and Mathie, 1995) read?
Its current blocked is roughly 90%.

Which results are given for CN(C)CCCN1c2ccccc2CCc2ccccc21 [imipramine]?
voltage dependence of block (hEag1 channels [3]): strongly voltage dependent; k of exponential fit to τclose(V) (tail current deactivation) (hEag1 channels [3]; [7]): −0.039; τ(0) of exponential fit to τclose(V) (tail current deactivation) (hEag1 channels [3]; [7]): 65.13 ms; effect on whole-cell current when added to the intracellular solution (hEag1 channels [3]; 100 μM in intracellular pH 6.4 solution (unpublished data)): no evident reduction; reduction of potency in the presence of internal TEA (hEag1 channels [3]; 200 μM internal TEA): ~50%; current blocked (hEag1 channels [3]; [8]): 39 ± 3%; τblock (hEag1 channels [3]; [8]): 86 ± 5 ms; effect of external TEA on the block (hEag1 channels [3]; 7 mM external TEA): did not affect; current blocked (hEag1 channels [3]; [9]): 77 ± 2%; τblock (hEag1 channels [3]; [9]): 35 ± 4 ms; slope of logIC50 versus difference between pHext and pHint (hEag1 channels [3]; linear fit): −0.86; slope of linear fit of τblock^−1 versus concentration (hEag1 channels [3]; nonsaturating concentrations, 80 mV): 2.5 s^−1μM^−1; slope of linear fit of τblock^−1 versus concentration (hEag1 channels [3]; pHext 7.4, pHint 6.4): 12.6 s^−1μM^−1; time constant of block washout (hEag1 channels [3]; pHext 7.4, pHint 6.4): 46 ± 8 s; slope of linear fit of τblock^−1 versus concentration (hEag1 channels [3]; pHext 7.4, pHint 7.4): 3.4 s^−1μM^−1; time constant of block washout (hEag1 channels [3]; pHext 7.4, pHint 7.4): 19 ± 6 s; slope of linear fit of τblock^−1 versus concentration (hEag1 channels [3]; pHext 7.4, pHint 8.4): 0.9 s^−1μM^−1; time constant of block washout (hEag1 channels [3]; pHext 7.4, pHint 8.4): 6 ± 1 s; Hill coefficient of fit to τblock versus concentration (hEag1 channels [3]; whole-cell, 80 mV): 1.27; time constant of current decay (τblock) at the IC50 concentration (hEag1 channels [3]; whole-cell, 80 mV): ~50 ms; τblock, maximum of Hill fit (hEag1 channels [3]; whole-cell, 80 mV): 86.7 ms; τblock, minimum of Hill fit (hEag1 channels [3]; whole-cell, 80 mV): 11.6 ms; fraction of the membrane electric field sensed at the binding site (hEag1 channels [3]; z = 1, fit of IC50 versus test potential): 39%; effect on current, direct application to inside-out patches (hEag1 channels [4]; 25 μM, bath pH 6.0, 80 mV): complete current suppression; time constant of block in inside-out patches (hEag1 channels [4]; bath pH 6.0, pipette pH 7.4, 80 mV): 155 ms; reversal of block on 2-s washout during the depolarization (hEag1 channels [4]; inside-out patches): fully reversed; time constant of block (equilibration of neutral drug) in outside-out patches (hEag1 channels [2]; bath pH 6.0, pipette pH 7.4): 182 ms; inhibition at 25 µM (hEag1 channels [2]; read-out: current inhibition in outside-out patches): ~30%; block of channels in cell-attached patches by bath application (hEag1 channels [5]): blocked; protonated fraction ([6]; pH 6.0): 99.97%; predicted protonated fraction ([6]; pH 7.4 recording solution): 99%; effect on proliferation rate (melanoma cells): significant reduction
